# Compound activity (PubChem)
# This is a sample that favours compounds with a hit; in the whole collection about 4.6% have one here.
# CHO parental Ca: counter-screen for OX1R antagonists: effect in parental CHO cells | inhibition, % at 5.6 µM | parental CHO-K1, ATP-induced calcium, Fluo-8 fluorescence | actives 0.63% (n = 330,000) | AID 463079;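 active means inhibition above that plate's mean sample inhibition plus 3 SD, cut at about 26% in these data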
#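 material = parental CHO cells | also added = ATP as calcium-mobilizing challenge | dosing = single point at 5.6 µM | detection = intracellular calcium via Fluo-8 no-wash fluorescent dye | read-out = % inhibition | benchmarks = low control ATP plus DMSO, high control DMSO only | repeats = one well per compound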
# TAAR1 agonist: human TAAR1 agonism; Q96RJ0; CHO RD-HGA16 TAAR1, Fluo-8 calcium fluorescence; vehicle wells 0%, saturating PEA agonist 100%; activation, % at 3 µM; actives 0.99% (n = 360,000); AID 624467;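 active means activation above the mean activation of all test compounds in the run plus 3 SD, cut at about 38% in these data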
#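 System: CHO RD-HGA16 cells carrying human TAAR1 plus Gα16; Incubation: 17-24 h seeding, 75 min 37 °C dye, 30 min RT; Measured by: Fluo-8 fluorescence, 5 s baseline then 140 s kinetic read; Control set: DMSO and PEA EC100; Replication: single well for each compound.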
# TAAR1 antagonist: antagonists of human TAAR1 | CHO RD-HGA16 TAAR1, Fluo-8 calcium fluorescence, antagonist | inhibition, % at 3 µM | actives 1.5% (n = 360,000);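 active means inhibition above a per-plate cutoff, the mean inhibition of test compounds on that plate plus 3 SD, cut at about 49% in these data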
#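 Test system: RD-HGA16 CHO cells with stable hTAAR1 and Gα16 / Probe or stimulus: EC80 β-phenethylamine stimulus / Times: seeding 17-24 h prior, 75-min 37 °C, 30-min RT dye loading / Detection: Fluo-8 calcium-sensitive fluorescence / Read-out basis: % inhibition scaled between DMSO and EC80 PEA controls / Repeats: singlicate, one well per test compound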
# GPR7 antag: antagonists of human GPR7 (neuropeptides B/W receptor 1); actives 1.1% (n = 290,000); GPR7-expressing cells, fluorescence antagonist assay; inhibition, % at 4.4 µM; P48145; in the data active means inhibition above about 16%, passing the limit was not always enough;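 further: cells stimulated with the agonist NPW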
# OX1R antag-1: OX1R (human) antagonism; O43613; OX1R-expressing cells, FRET antagonist read-out; inhibition, % at 6.6 µM; actives 1.8% (n = 330,000); AID 485270; in the data active means inhibition mostly above about 38%, no sharp cut-off; inactive means mostly below about 40%
# Target sequence (O43613 whole entry, looked up): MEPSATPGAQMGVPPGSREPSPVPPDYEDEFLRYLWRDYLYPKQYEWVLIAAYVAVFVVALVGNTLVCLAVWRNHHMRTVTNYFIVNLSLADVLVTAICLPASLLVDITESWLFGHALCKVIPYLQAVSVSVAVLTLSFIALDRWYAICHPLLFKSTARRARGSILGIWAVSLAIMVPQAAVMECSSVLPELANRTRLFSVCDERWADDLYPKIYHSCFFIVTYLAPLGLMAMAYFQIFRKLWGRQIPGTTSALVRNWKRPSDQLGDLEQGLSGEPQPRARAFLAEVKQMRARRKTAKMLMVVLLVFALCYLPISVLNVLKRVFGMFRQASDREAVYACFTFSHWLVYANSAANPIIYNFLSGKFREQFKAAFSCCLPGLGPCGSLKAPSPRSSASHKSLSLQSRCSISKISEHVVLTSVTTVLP
# OX1R antag-2: antagonists of human orexin 1 receptor | actives 0.43% (n = 330,000) | CHO/OX1R cells, Fluo-8 calcium fluorescence, orexin A | inhibition, % at 5 µM | O43613 | AID 434989;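 active means inhibition above its plate's threshold, mean inhibition of all tested compounds on the plate plus 3 SD, cut at about 37% in these data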
# OX1R HTRF confirm: OX1R (human) antagonism, HTRF confirmed; inhibition, % at 6.6 µM; shares compounds with OX1R antag-1; actives 49% (n = 1,800); OX1R-expressing cells, HTRF antagonist assay; in the data active means inhibition above about 55%;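 further: CHO cells expressing OX1R stimulated with orexin A at about EC80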
# CHO-K1 HTRF cnt: signal in parental CHO-K1 cells, OX1R antagonist counter-screen; shares compounds with OX1R antag-1; HTRF counterscreen; inhibition, % at 6.6 µM; actives 48% (n = 1,800); AID 493232; in the data active means inhibition above about 17%
# Hits are given with their value; n = inactive; x = no result given.
SMILES,CHO parental Ca,TAAR1 agonist,TAAR1 antagonist,GPR7 antag,OX1R antag-1,OX1R antag-2,OX1R HTRF confirm,CHO-K1 HTRF cnt
CCCCn1c(N)c(N(CCOC)C(=O)c2cc(-c3ccccc3Cl)nc3ccccc23)c(=O)[nH]c1=O,n,n,n,x,n,n,x,x
Cc1ccc(/C=C2\SC(=O)N(CCC(=O)N3CCN(C)CC3)C2=O)cc1,n,n,n,n,126,n,n,27
O=C(Nc1ccc2nsnc2c1)N1CCCCCC1,n,n,n,n,87.2,n,n,27.4
Cc1cc(C)c(NC(=O)c2cc(C(=O)O)ccc2C(=O)O)c([N+](=O)[O-])c1,n,n,n,n,n,n,x,x
O=C(N/N=C/C(Cl)=C\c1ccccc1)c1cccs1,n,n,n,n,86.6,n,61.9,n
O=C(O)C1C2C=CC(C2)C1C(=O)NCc1ccccn1 (stereo not given),n,x,x,n,n,n,x,x
O=C(NCCCN1CCCC1=O)c1ccc([N+](=O)[O-])s1,n,n,n,x,119,n,57,71
CSc1ncccc1C(=O)Nc1ccc(OC(F)(F)F)cc1,n,n,n,n,n,n,x,x
COc1cc2c(cc1NC(=O)CCCCCN1C(=O)CCC1=O)oc1ccccc12,n,n,n,n,80,n,84,n
CCCc1cc(=O)oc2c(C)c(OC(C)C(=O)NCCN3CCOCC3)ccc12 (stereo not given),n,n,n,n,n,n,x,x
O=C1NC(=O)/C(=C\c2ccc(Oc3ccc([N+](=O)[O-])cn3)cc2)S1,n,n,n,n,77,n,n,n
O=C1CCC(C(=O)O)N1 (stereo not given),n,n,n,n,n,n,x,x
O=C(O)Cc1sc(Nc2ccccc2)nc1-c1cccs1,n,n,n,n,n,n,x,x
O=C(Nc1ccc(Oc2ccc(NC(=O)Nc3ccccc3Cl)cc2)cc1)Nc1ccccc1Cl,n,n,n,n,n,n,x,x
Cc1cccc(C)c1OCC(=O)NC1CC1,n,n,n,n,n,n,x,x
CCc1cc[n+](C2=C([O-])c3ccccc3C(=O)/C2=N\S(=O)(=O)c2cccs2)cc1,n,n,n,n,149,n,56,80
COc1ccc2nc3oc(C(=O)N4CCC(C(N)=O)CC4)cc3cc2c1,n,n,n,n,154,n,n,38
S=C(NC1CCCCC1)N1CCc2[nH]c3ccccc3c2C1,n,n,n,n,n,n,x,x
O=C(CN1CCC(c2nc3ccccc3s2)CC1)N1CCCCC1,n,n,n,n,n,n,x,x
O=[N+]([O-])c1ccc(N2CCN(CCOCCO)CC2)c([N+](=O)[O-])c1,n,n,n,n,85,n,n,39
COc1ccccc1C(=O)NCC(=O)OCC(=O)Nc1cccc(S(=O)(=O)N(C)C)c1,n,n,n,n,n,n,x,x
COc1ccc(NC(=O)c2ccc3c(=O)n(-c4ccc(OC)cc4OC)c(=S)[nH]c3c2)c(OC)c1,n,n,n,n,n,n,x,x
CCC(=O)Nc1ccc(C(=O)NNC(=O)c2cc([N+](=O)[O-])cc([N+](=O)[O-])c2)cc1,n,n,n,n,181,n,n,n
COc1cc(/C=N/NC(=O)c2ccccc2O)ccc1OC(=O)CC1SC(=O)NC1=O (stereo not given),n,n,n,n,96,n,n,n
COc1ccc(-c2nn(-c3ccccc3)cc2C(=O)N(C)CC(=O)Nc2cccc(F)c2)cc1,n,n,n,x,n,n,x,x
SMILES,CHO parental Ca,TAAR1 agonist,TAAR1 antagonist,GPR7 antag,OX1R antag-1,OX1R antag-2,OX1R HTRF confirm,CHO-K1 HTRF cnt
COc1ccc(C(=O)C(CN2CCCC2)c2ccccc2)cc1 (stereo not given),n,n,n,n,n,n,x,x
COc1ccc(Cc2nnc(SCC(=O)NC3(C#N)CCCCC3)n2N)cc1,n,n,n,x,n,n,x,x
COc1ccccc1C(=O)NCC(=O)N=Nc1c(O)n(C(C)C)c2ccccc12,n,n,n,n,93,n,76,n
COc1ccc(S(N)(=O)=O)cc1N(C)S(=O)(=O)c1ccccc1,n,n,n,n,n,n,x,x
COc1cc(/C=N/NC(=O)c2sc(N)c(C#N)c2C)cc(Br)c1O,n,n,n,n,82,n,n,n
O=C(c1ccccc1)N1CCN(C(=O)c2nn3c(C(F)(F)F)cc(-c4ccco4)nc3c2Br)CC1,n,n,n,n,n,n,x,x
COc1cc(C(=O)O)nc2ccc([N+](=O)[O-])cc12,n,n,n,n,88,n,60,98
COc1ccc(CCNC(=O)C2CC3Cn4c(nc5cc6ccccc6cc54)C3N2C)cc1 (stereo not given),n,n,n,x,n,n,x,x
O=c1[nH]cnc2nc(-c3ccccc3)c(-c3ccccc3)nc12,n,n,n,n,129,n,n,23
CC(=O)N1CC(C)Oc2ccc(S(=O)(=O)NC(CC(=O)O)c3ccc(C)cc3C)cc21 (stereo not given),n,n,n,n,n,n,x,x
Nc1c(Cl)ncnc1N/N=C/c1cccnc1,n,n,n,n,84,n,n,31
Cc1cc[n+](-c2nc3ccccc3nc2C(=C=[N-])C#N)cc1,n,n,n,n,121.0,n,n,63.0
O=C(COC(=O)c1cc(-c2ccncc2)nc2ccccc12)Nc1ccc2c(c1)OCO2,n,x,x,n,152.4,n,n,24.3
O=C(Nc1ccc2nc3ccccc3nc2c1)c1ccccc1,n,n,n,n,86,n,93,n
CC1=CC(=C(C#N)C#N)C=C(C)N1CCC(C)C,n,n,n,n,n,n,x,x
Cc1ccc(-n2ncc3c(SCc4cccnc4)ncnc32)c(C)c1,x,n,n,n,x,x,x,x
CC1CC(C)CN(S(=O)(=O)c2ccc(NC(=O)c3ccc(=O)[nH]c3)cc2)C1 (stereo not given),n,n,n,x,n,n,x,x
Cc1nn(C)c(C)c1N1C(=O)c2cccc3c(Br)ccc(c23)C1=O,n,n,n,n,n,n,x,x
CC(C)(C)NC(=O)COC(=O)c1ccccc1NC(=O)c1ccco1,n,n,n,n,n,n,x,x
CCOC(=O)c1ccc(Nc2nc(-c3cccnc3)nc3ccccc23)cc1,n,n,56,n,78,n,n,n
CC(C)Oc1ccc(C(=O)Nc2cccc3cccnc23)cc1,n,n,n,n,79,n,n,n
COC(=O)c1c(-c2ccc(OC)cc2)oc2ccc(-c3ccc(OC)nc3)cc12,n,n,n,n,n,n,x,x
CCOC(=O)[C@@H]1[C@H]2COc3cc(OC)ccc3[C@@H]2N2C(=O)N(c3ccc(C(F)(F)F)cc3)C(=O)[C@@]12C,n,n,n,n,n,n,x,x
